In the EternaBench riboswitch data:

Tested on: MS2 coat protein
Experiment: apparent Kd, MS2 coat protein; higher = weaker binding; RNA-MaP array; FMN 200 µM where present
In short: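 Designs were transcribed by stalled E. coli RNA polymerase on Illumina sequencing-chip clusters. They were titrated with SNAP-549-labelled MS2 coat protein from 0.7 or 1.5 nM, doubling to 3 µM, without and then with constant ligand. Buffer: 100 mM Tris-HCl pH 7.5, 80 mM KCl, 4 mM MgCl2, BSA, DTT, yeast tRNA, Tween-20. Green signal was normalised to red-channel RNA signal and control-cluster median Fmax. Apparent Kd is the median of filtered per-cluster binding-curve fits.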

[1] = designed as: OFF switch for flavin mononucleotide, no ligand
[2] = ligand present: flavin mononucleotide, designed as: OFF switch for flavin mononucleotide
[3] = designed as: ON switch for flavin mononucleotide, no ligand
[4] = ligand present: flavin mononucleotide, designed as: ON switch for flavin mononucleotide

Sequence | apparent Kd [1] [nM] | apparent Kd [2] [nM] | apparent Kd [3] [nM] | apparent Kd [4] [nM]
UCCAACCCUGUGAGGAUAUCGUCCAUUUUUUGUUACGAGAAGGCACAUGAGGAUCACCCAUGUUUUUUAUUUUU | 21.9 | 134 |  | 
AUAAUUUUAUUUUUCCCAAGAAUCAGAAGGCAUUACAUGAGGAUCACCCAUGUUUUGGAUAGUAAUGAGGAUAUGAUAUGGUUA | 10.2 | 23.5 |  | 
AUAAAUCAUGUAGGAUAUGCGUGGCGAAGCUAUGCAGAAGGACAUGAGGAUCACCCAUGUCAUUCCGUCUGCGUACAGACGGAA | 34.5 | 308 |  | 
AACCGCGACCGGCCUGGCACGUCGAGAAGGGUACGUGACCUGCUUUACAUGAGGAUCACCCAUGUACAGGAUAUCGAAUAGCCG | 5.97 | 8.4 |  | 
GGAAAGCGAGGAUAUACAUGAGGAUCACCCAUGUUAACAAACAAACAAACAAACAAAAGUAGAAGGCGCAAAAU | 37 | 36.5 |  | 
UAUAUAUAGUAAGGAUAUGUAAUUAUUCUAUAAACAGAAGGUACUGACAUGAGGAUCACCCAUGUUUUAGUGUGGGCAUGUAGA | 43.4 | 46 |  | 
UGUGGUGGUUAGGAUAUAAUUAGAGGUUACUCGUUAGAAGGAGCUACAUGAGGAUCACCCAUGUGACUGUCCGC | 29.8 | 35.1 |  | 
GGGCCGGUGGAGAAGGAGCUUGCAAAAUGCAUGCUAGGAUAUCCACAUGAGGAUCACCCAUGUGGGAAUAUCUGGUUUUCACAG | 3.98 | 5.05 |  | 
GUGUACAGAGGAUAUAUAUGAGCAUGGAAACAUGCAAGAUCACAUGAGGAUCACCCAUGUAGAAGGCUGUACAC | 88.4 | 541 |  | 
GAAUUAUUGAUCCAAUUUUACAACAUGAGGAUCACCCAUGUGCAGGAUAUCGUGUGUUUUAUAUUCGAGAAGGGCAAGAACUUU | 141 | 300 |  | 
ACAUUCUUUCGAGGAUAUCGGUGAUUAAUUUUACGAGAAGGCGAUUUAAGAUAUAAUAUUUUAGACAUGAGGAUCACCCAUGUA |  |  | 26.1 | 24.1
UUAUGAUUAAGAGGAUAUAUACAACAUGAGGAUCACCCAUGUACCCAUGUAGUAGAAGGUUUAUUUUUAUAUAAUAAUAUAAUU |  |  | 115 | 64.9
GCAUGCAAGUAGAAGGUCGGAUAUUUUGAUACCGAAGGAUAUGCAGAAUCAUAUCCACAUGAUAACAUGAGGAUCACCCAUGUA | 15.3 | 12.7 |  | 
UGUAUACAGUCAGGAUAUCAUAGGUUGGUGCUUCUCCAGUGGUACAUGAGGAUCACCCAUGUUUAUGAGAAGGGACUAUUACCU | 7.82 | 15.1 |  | 
UACAUGAGGAUCACCCAUGUUUUGUCGUGUAUGGUAUUUAUCUAGGAUAUCAUUUUAGUUAGUUAUGAGAAGGAGAAUAUUAAU | 32.2 | 31.6 |  | 
CAGUGCAAUGUAGGAUAUGCUCAGGAAUACUGAGCAGAAGGACAUGAGGAUCACCCAUGUAAAAUGAAAGAUAAUAAAGCACUG | 16.1 | 51 |  | 
CGCACUGAUAGAGGAUAUGUUGUACAUGAGGAUCACCCAUGUGUUUUUGUAUCAAUAUUAGUGAAACAGAAGGCUAUUAGUGCG | 5.65 | 4.65 |  | 
AGUCUGUGGCAACUAUCCUCACAUGAGGAUCACCCAUGUAGGGAGGAUAUGCAUUUAAAGAAGUGGCAGAAGGCCCUACACGGA | 83.2 | 32.1 |  | 
CUAAUUAGUCAGAAGGUGCUGCCGGAAUCAUAGCAAGGAUAUGACAUGAGGAUCACCCAUGUACAGAUCCUACAUAAAAUCAGG | 5.73 | 8.98 |  | 
UUCGUGCAGCUUUGCUGUACGCGUACAUGAGGAUCACCCAUGUAGGAUAUGGUACGCUUUGUGUGCUAGAAGGAUAUGGAGAGG | 18.8 | 18.6 |  | 
GCCUUAUCUGUCAGGAUAUACAAUAAUUUUUUUUUGUAGAAGGGACAUGAGGAUCACCCAUGUACAUUACAUUG | 40 | 201 |  | 
AAUAAACUCACAGGAUAUAGCAUAGGUCGCGUGAACUUACAGGCGACUAUGCUAGAAGGGUGACCACAUGAGGAUCACCCAUGU |  |  | 734 | 145
CAUCCACAUGAGGAUCACCCAUGUGAGGAUAUGAUACUAUGUACUUCGGUACAUAGUAUCAGAAGGCACAGGUG | 120 | 37.4 |  | 
AUAUAUACAAAGUUACAUGAGGAUCACCCAUGUUUAUUGGGAAGAAGGGUAACAUUAUUAGAUGUAUAGGAUAUUUCACGAUUG |  |  | 513 | 320

Sequence | apparent Kd [1] [nM] | apparent Kd [2] [nM] | apparent Kd [3] [nM] | apparent Kd [4] [nM]
ACAUGCAUAGCGAUAUGAUCGAGAGAUCAUGUCGAAAAUUUUAGAAGGACAUGAGGAUCACCCAUGUAGGAUAUGGGAGCAUGA |  |  | 62.6 | 16.3
AAAAAACAUGAGGAUCACCCAUGUGAGGAUAUCACUAGUCAGUCCUCAGAGUGAGUACUGAGAAGGCACAUAAA | 86.9 | 54.3 |  | 
GGAUCCAUCACAGGAUAUGCUGGACUUUGUCCAGCAGAAGGGUGAACAUGAGGAUCACCCAUGUAAAAGGAUCCUAUAUUUAAU |  |  | 124 | 24.9
UAGUGAUUGCAAGGAUAUGCUAGUUUUUAUUUGUGUUUGAUAUCUAACAUGAGGAUCACCCAUGUGCAGAAGGUGCUUGAUUUG |  |  | 87.8 | 107
UUUAUAAAUUAGAAGGCAUGAUGAAUUACAAUAGACAUGAGGAUCACCCAUGUGUAUUCAUGUCAUGAGGAUAUAGUCAUAUAU |  |  | 8.91 | 6.45
UUAUACGUUGAGGAUAUGCGAAUUAGUAUAGUUGCAGAAGGCGAUACAUGAGGAUCACCCAUGUUUAUGGGCAU | 194 | 341 |  | 
GUCAGCUCGUGAGGAUAUACAACACUGCUUCGGCAGUGUAUUAAGAUCACAUGAGGAUCACCCAUGUAGAAGGCACGAUCUGAU | 13.6 | 220 |  | 
UUAAAUUAGUAGAAGGACGGAGAGUAUAAAGUCGUAGGAUAUACAUAAGACAUGAGGAUCACCCAUGUAAGUUUGUGAGGUAUG | 14.8 | 15.3 |  | 
GCACGGAUGGUAGGAUAUCAUUGCGAUUAGCUAUGAGAAGGACCACAUGAGGAUCACCCAUGUCCUCUAAUUAGCCUUCCGUGC | 179 | 297 |  | 
UUUAUAUGAGGAUAUCCGAGGAGCCACAUGAGGAUCACCCAUGUCGUCUUUUGUGAUAGUGGAGAAGGUGUGUCAG | 27.7 | 31.6 |  | 
UGUGUGAGACAGGAUAUGCCGGAUGAAUUGCUGGUAGAAGGGUCUACAUGAGGAUCACCCAUGUGGCCGGUUGG | 16.8 | 24.8 |  | 
GGACGUCACAUGAACAUGAGGAUCACCCAUGUAACUAGACAUGAGGAUAUGGAUCCUAAUUGGAUCCAGAAGGCAUGGACGUCC |  |  | 199 | 32.1
AAAAAGCGAGGAUAUACAUGAGGAUCACCCAUGUCAAAAAAAUAGAAAAAAAUAAAAAGUAGAAGGCGCAAAAA | 58.8 | 58.4 |  | 
ACGUUUAAUACAGGAUAUGUUAAUAUACAAUAGAUUGGAUAUUACUUAAUUACAGAAGGGUAGAACAUGAGGAUCACCCAUGUA |  |  | 329 | 239
UCAUCAGCGGGCGGGUCGGUUGGACAUGAGGAUCACCCAUGUAGAAGGACCGGUGGACUCCGCCGGUAGGAUAUACAUUUGGUG | 32.1 | 18.9 |  | 
GCUUGUGAAGGAUAUACUGGCGGCAUGCGCUCGGCACGCGCACAUGAGGAUCACCCAUGUAGAAGGUCAAACGU | 22.4 | 22.8 |  | 
AAUAUAAAGAGCUGGAACCUAAUAACAUGAGGAUCACCCAUGUAGGAUAUCAGCACGAUAAGUGCUGAGAAGGACAUCCAGCUC | 14.7 | 14.8 |  | 
CCUAAGGACACAGGAUAUAGCGUGGUGGCUGGGCUCCCACGGCGAGCGGCGCUAGAAGGGUGACCACAUGAGGAUCACCCAUGU |  |  | 538 | 148
CAGCCCUGAGGAUAUCCCUCCUUGUACAUGAGGAUCACCCAUGUUCUCCUCUGGGCUUUGGGAGAAGGCAGGUCUC | 26.8 | 26.4 |  | 
GAUUGACGACAAUUACAUGAGGAUCACCCAUGUUGUAGGAUGCAGGAUAUGUGGUAUAUUAUUUAACAGAAGGGCAAUAAUUUU |  |  | 25.8 | 29.3
AUAAAACAUGAGGAUCACCCAUGUAAAAAUAUGGGAGGAUAUGCGAAAUAAAAUAAAUAAGCAGAAGGCCUAAAAA |  |  | 50.4 | 23.7
GUAUCUCCUGACAUGAGGAUCACCCAUGUUUAAUUAUUAAAUCAGGAUAUCCUCUCGAAACGAGAGGAGAAGGGAUAAGAUACU |  |  | 5.66 | 5.72
GGGUCAACAUGAGGAUCACCCAUGUAGGAUAUCGCUAUUGUAAUCAUGAAACAUGAUUACAAUAGCGAGAAGGACAUAUGCGGG | 42 | 74.1 |  | 
AAUGUAUCCUCGGGAUCCACAUGAGGAUCACCCAUGUAGACUCAGGAUAUCCAAUGCGUUGGCAGGGAGAAGGGAGCUCGCAUG | 33.7 | 38.7 |  | 
